Positions count from the first letter of the chain named. Read-outs that look alike come from different tables or passages of the source.
What was measured:
Jurkat TAg cells = experiment: Inhibition studies with JTAg cells; assay type: cell-based; conditions: 50 μM, 1 h, western blot
Procedure, shortened: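 Jurkat TAg cells kept in log growth in supplemented RPMI 1640 (10% FBS). 20×10^6 cells treated for 1 h at room temperature with 50 μM test compound or DMSO (<2%), then split and stimulated 2 min with C305 hybridoma supernatant or left unstimulated. NP-40 lysates, Bradford-normalised, run on 10% SDS–PAGE. Blots probed for pLck Y394/Y505, pZAP-70 Y319 and pERK against total-protein controls, developed by ECL.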

PTP-PEST [1] = target: T1, PTP-PEST (Homo sapiens, UniProt Q05209); conditions: cited from earlier work
T1 sequence (Q05209 28-293 limits assumed): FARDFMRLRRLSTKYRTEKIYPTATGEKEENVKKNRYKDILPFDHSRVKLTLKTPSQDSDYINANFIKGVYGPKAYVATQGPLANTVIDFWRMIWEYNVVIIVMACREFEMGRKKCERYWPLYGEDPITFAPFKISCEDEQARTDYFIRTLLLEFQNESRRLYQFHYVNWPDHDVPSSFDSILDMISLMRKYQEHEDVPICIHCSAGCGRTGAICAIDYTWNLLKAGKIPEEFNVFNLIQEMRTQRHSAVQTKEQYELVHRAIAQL

CD45 = conditions: cited from earlier work
PTP-PEST [2] = target: T1, PTP-PEST; experiment: Mode of inhibition assay; assay type: biochemical
Procedure, shortened: (§1)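 Catalytic domains (LYP and PTP-PEST 5 nM; LYP C129/231S 20 nM) in pH 6.5 Tris/NaCl/EDTA/DTT/Brij 35 buffer at room temperature. Activity measured across a series of DiFMUP concentrations with no test compound or several fixed test compound concentrations, triplicate at each substrate level. Reciprocal rate plotted against reciprocal substrate concentration for each inhibitor level (Lineweaver–Burk).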

LYP C129S = target: T2, LYP C129S (Homo sapiens, UniProt Q9Y2R2, C129S); experiment: Enzyme inhibition assay; assay type: biochemical; conditions: 5 nM enzyme, 1.5 μM DiFMUP
T2 sequence (Q9Y2R2 24-289 C129S limits assumed): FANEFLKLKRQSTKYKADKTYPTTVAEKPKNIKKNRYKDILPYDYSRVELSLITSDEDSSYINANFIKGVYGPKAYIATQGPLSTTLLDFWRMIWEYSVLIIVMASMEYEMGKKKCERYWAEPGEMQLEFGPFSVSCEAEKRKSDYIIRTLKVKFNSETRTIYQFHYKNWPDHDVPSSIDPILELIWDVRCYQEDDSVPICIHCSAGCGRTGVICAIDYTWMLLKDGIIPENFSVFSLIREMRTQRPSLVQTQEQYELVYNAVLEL
Procedure, shortened: (§2)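 Single-mutant catalytic domains (C129S or C231S) at 5 nM final, each activated 30 min with 0.1 mM DTT. Triplicate kinetic fluorescence (360/455 nm, every 60 s, 30 min), averaged, converted to DiFMU by standard curve.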

LYP [3] = target: T3, LYP (Homo sapiens, UniProt Q9Y2R2); conditions: wild-type LYP; cited from earlier work
T3 sequence (Q9Y2R2 24-289 limits assumed): T2 sequence (Q9Y2R2 24-289 C129S limits assumed) with S106C

HePTP = conditions: cited from earlier work
LYP C231S = target: T4, LYP C231S (Homo sapiens, UniProt Q9Y2R2, C231S); experiment: Enzyme inhibition assay; assay type: biochemical; conditions: 5 nM enzyme, 1.5 μM DiFMUP
T4 sequence (Q9Y2R2 24-289 C231S limits assumed): T2 sequence (Q9Y2R2 24-289 C129S limits assumed) with S106C, C208S
Procedure, shortened: as §2

LYP C129/231S [4] = target: T5, LYP C129/231S (Homo sapiens, UniProt Q9Y2R2, C129S/C231S); experiment: Mode of inhibition assay; assay type: biochemical
T5 sequence (Q9Y2R2 24-289 C129S/C231S limits assumed): T2 sequence (Q9Y2R2 24-289 C129S limits assumed) with C208S
Procedure, shortened: as §1

LYP [5] = target: T3, LYP; experiment: Mode of inhibition assay; assay type: biochemical
Procedure, shortened: as §1

LYP C129/231S [6] = target: T5, LYP C129/231S; experiment: Enzyme inhibition assay; assay type: biochemical
Procedure, shortened: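 LYP C129S/C231S catalytic domain at 20 nM final, preactivated with 0.1 mM DTT for 1 h. Test compound and 1.5 μM DiFMUP added in DMSO (5% final). Fluorescence (ex 360/em 455 nm) read every 60 s for 30 min, in triplicate, averaged, converted to DiFMU via standard curve.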

[7] = read-out: Calculated Ki, from Lineweaver-Burk data
[8] = read-out: Estimated Ki from Dixon plot, Ki = -intersection point

Structure (SMILES): N#CCC[PH](CCC#N)([Au][Cl])c1ccccc1 [Complex 1, bis(cyanoethyl)phenylphosphine–Au(I)–Cl]
- Phosphorylation of Lck at Y505 (cellular CD45 inhibition) (Jurkat TAg cells; JTAg cells): no change in phosphorylation levels at position Y505
- Phosphorylation of ERK1/2 (Jurkat TAg cells; TCR stimulated JTAg cells): increased phosphorylation levels
- Phosphorylation of Lck at Y394 (cellular LYP inhibition) (Jurkat TAg cells; TCR stimulated JTAg cells): increase in phosphorylation at Y394
- Phosphorylation of ZAP-70 (Jurkat TAg cells; TCR stimulated JTAg cells): increased phosphorylation levels
- IC50 (PTP-PEST [1]): > 80 µM
- IC50 (CD45): > 70 µM
- Mode of inhibition (PTP-PEST [2]; Lineweaver-Burk plot): competitive inhibition
- Ki (PTP-PEST [2]; [7]): 53.3 ± 16.3 µM
- Ki (PTP-PEST [2]; [8]): ~80 µM
- IC50 (LYP C129S): 4 ± 0.2 µM
- IC50 (LYP [3]): 3.5 ± 0.1 µM
- IC50 (HePTP): > 50 µM
- IC50 (LYP C231S): 4 ± 0.8 µM
- Mode of inhibition (LYP C129/231S [4]; Lineweaver-Burk plot): mixed-type inhibition
- Ki (LYP C129/231S [4]; [7]): 58.6 ± 5.3 µM
- Ki (LYP C129/231S [4]; [8]): ~70 µM
- Mode of inhibition (LYP [5]; Lineweaver-Burk plot): competitive inhibition
- Ki (LYP [5]; [7]): 2.38 ± 1.1 µM
- Ki (LYP [5]; [8]): ~1.2 µM
- IC50 (LYP C129/231S [6]; LYP C129/231S, 20 nM enzyme, 1.5 μM DiFMUP): 40 ± 4 µM
- IC50 of LYP C129/231S relative to wild-type LYP and single mutants (LYP C129/231S [6]; fold higher): roughly 10 fold
